# Compounds with a hit are over-represented: about 2.9% of the library has one in this group of screens.
# CHO-K1 Ca PAM – nonselective activator or artifact in parental CHO-K1 calcium assay | ATP EC20, Fluo-8 calcium fluorescence; 0% at ATP EC20, 100% at ATP max | activation, % at 3 µM | actives 0.02% (n = 360,000) | AID 602247;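 active means activation above the run cutoff, the mean activation of all test compounds plus 3 SD, cut at about 40% in these data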;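 further: peak over basal fluorescence ratio in a 140 s read after ATP addition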
# M1 ag parental – nonselective activator or artifact in parental CHO-K1 cells. actives 0.48% (n = 360,000). Fluo-8 calcium fluorescence; scaled to maximal ATP response, vehicle zero. AID 602248. activation, % at 3 µM; in the data active means activation above about 15%;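 further: untransfected CHO-K1 host cells lacking M1 receptor as counterscreen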
# OX1R antag-1 – antagonists of human orexin 1 receptor. O43613. CHO/OX1R cells, Fluo-8 calcium fluorescence, orexin A. inhibition, % at 5 µM. actives 0.43% (n = 330,000);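 active means inhibition above its plate's threshold, mean inhibition of all tested compounds on the plate plus 3 SD, cut at about 37% in these data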;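 further: 0% = orexin A challenge wells and 100% = SB-334867-A antagonist wells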
# Target sequence (O43613 whole entry, looked up): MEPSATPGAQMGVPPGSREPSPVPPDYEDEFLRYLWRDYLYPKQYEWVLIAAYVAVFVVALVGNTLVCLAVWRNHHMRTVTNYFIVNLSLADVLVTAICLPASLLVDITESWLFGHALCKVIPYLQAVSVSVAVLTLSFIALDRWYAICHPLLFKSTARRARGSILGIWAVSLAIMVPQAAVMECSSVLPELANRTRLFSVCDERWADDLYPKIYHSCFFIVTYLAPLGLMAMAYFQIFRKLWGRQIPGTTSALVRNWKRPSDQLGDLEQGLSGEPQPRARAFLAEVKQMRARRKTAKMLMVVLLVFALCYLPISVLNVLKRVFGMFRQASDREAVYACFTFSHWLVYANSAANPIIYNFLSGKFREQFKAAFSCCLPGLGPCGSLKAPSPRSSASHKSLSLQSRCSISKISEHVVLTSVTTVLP
# OX1R antag-2 – blocks the human orexin 1 receptor; actives 1.8% (n = 330,000); O43613; inhibition, % at 6.6 µM; AID 485270; OX1R-expressing cells, FRET antagonist read-out; in the data active means inhibition mostly above about 38%, no sharp cut-off; inactive means mostly below about 40%;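 further: 0% = agonist challenge alone and 100% = reference antagonist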
# CHO-K1 Ca antag – counter-screen for M1 antagonists: effect in parental CHO-K1 cells | ATP-induced calcium, Fluo-8 fluorescence | inhibition, % at 3 µM | actives 0.6% (n = 360,000);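 active means inhibition above a per-plate cutoff, the plate's mean sample inhibition plus 3 SD, cut at about 24% in these data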;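 further: 0% = DMSO plus EC80 ATP and 100% = DMSO alone without ATP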
# CHO parental Ca – counter-screen: ATP calcium response change in parental CHO cells; parental CHO-K1, ATP-induced calcium, Fluo-8 fluorescence; actives 0.63% (n = 330,000); inhibition, % at 5.6 µM;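 active means inhibition above that plate's mean sample inhibition plus 3 SD, cut at about 26% in these data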;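 further: 0% = ATP-challenged DMSO wells and 100% = DMSO wells without ATP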
#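 Measured by: calcium-sensitive Fluo-8 fluorescence / Test system: CHO parental line / Controls: ATP-challenged DMSO wells low, unchallenged DMSO wells high / Measure: % inhibition / Compound: single nominal dose of 5.6 µM per compound / Replicates: single well per compound, no replicates / Reagent: ATP as calcium-mobilizing challenge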
# Starred values were filed as active, the others as inactive; . = no result given.
SMILES,CHO-K1 Ca PAM,M1 ag parental,OX1R antag-1,OX1R antag-2,CHO-K1 Ca antag,CHO parental Ca
O=C1c2ccccc2-c2nnc(-c3ccc(F)cc3)cc21,7.5,-0.3,12.2,7.7,3.4,-2.9
NC(=O)c1oc2ccccc2c1NC(=O)c1ccc(F)cc1,-8.2,0.3,-10.1,15.7,27.5*,-16.2
CC(C)(C)[C@H]1COC(=O)[C@@H](Cc2ccc(F)cc2)C/C=C\C[C@@H](CC(=O)N[C@@H](CO)Cc2ccccc2)C(=O)N1,7.6,4.4,42.5,62.3*,-6.7,-34.0
CCc1ccccc1NC(=O)N1CCc2ccccc2C1,-0.5,19.2*,.,.,2.8,.
CC(=O)Nc1ccc(N/C(N)=N/c2nc(C)cc(C)n2)cc1,-8.5,0.1,-18.4,8.2,12.9,-14.9
Cc1cccc(N(CC(O)CON=C2c3ccccc3-c3ccccc32)S(C)(=O)=O)c1 (stereo unspecified),20.5,5.9,11.5,63.1*,-15.7,-8.7
CC1CCC(C(C)C)C(OC(=O)CSc2nccc(=O)[nH]2)C1 (stereo unspecified),5.8,-0.1,-10.4,12.3,-1.1,-3.3
Cc1nc2ccc(N=NC3=C(O)CC(C)(C)CC3=O)cc2s1,-8.3,0.1,11.1,61.6*,-0.4,-7.5
Oc1ccc(-c2csc(-c3ccccc3)n2)cc1O,1.9,-0.2,15.6,14.5,0.4,27.8*
Cc1cc(C(=O)NCc2ccccc2Cl)c2ccccc2n1,-9.3,4.1,-10.1,65.8,-6.7,-18.6
N/C(=N\NC(=O)c1sccc1OCc1ccc(Cl)cc1Cl)c1ccccn1,37.8,3.1,-40.2,16.6,-12.7,-39.4
COc1ccc(-c2cc(C(F)(F)F)nc(SCC(=O)Nc3cc(C)on3)n2)cc1OC,-6.3,0.2,-20.0,26.2,24.9*,-18.7
COc1ccc(CN(C(=O)CN2C(=O)COc3ccccc32)C2CCCC2)c(OC)c1,9.9,6.0,29.0,57.9*,-18.7,-31.8
O=c1cc(C(F)(F)F)oc2c1ccc1ccccc12,15.3,0.5,-5.6,11.1,-1.5,-8.1
N=c1c(C(=O)NCc2ccco2)cc2c(=O)n3ccccc3nc2n1C1CCCC1,-0.5,-0.8,-18.4,53.8*,-5.0,-5.8
COc1cccc2cc(C(=O)NCc3ccccc3Cl)c(=O)oc12,11.5,15.4*,-7.5,6.2,5.5,-1.7
CCc1ccc(NC(=O)c2nc(S(=O)(=O)Cc3ccccc3)ncc2Cl)cc1,-15.7,0.8,63.2*,23.5,30.2*,57.3*
Cc1onc(-c2ccccc2)c1C(=O)NNC(=S)NC(=O)c1ccc2c(c1)OCO2,-13.2,55.0*,-2.3,1.9,0.5,15.3
Cc1c(NS(C)(=O)=O)c(=O)n(-c2ccccc2)n1C,-2.8,0.1,-14.3,24.9,8.4,20.7
COc1ccc(CCN2CC(C(=O)NCCCc3ccncc3)CCC2=O)cc1 (stereo unspecified),-7.5,0.0,.,.,24.9*,.
CC1=NN(C(N)=S)C(=O)C1N=Nc1ccc(S(N)(=O)=O)cc1 (stereo unspecified),11.2,0.7,-10.1,16.9,-10.2,8.3
COc1cccc(C(=O)Nc2ccc(N3CCN(C(=O)c4cccs4)CC3)cc2)c1,15.0,5.9,-5.4,14.0,-11.3,-2.2
O=C(Nc1ccc(S(=O)(=O)N2CCOCC2)cc1)c1ccc(CN2CCc3ccccc3C2)cc1,.,.,68.7*,47.3,.,51.2*
N=c1c(C(=O)NC2CCCC2)cc2c(=O)n3ccccc3nc2n1C1CCCC1,-2.0,-0.3,-6.9,32.4,7.0,-1.2
Cc1ccc(C(C(=O)NC2CCCC2)N(C(=O)Cc2cccs2)c2ccc(C)c(C)c2)o1 (stereo unspecified),15.1,3.2,13.2,52.5*,-14.2,39.7*
SMILES,CHO-K1 Ca PAM,M1 ag parental,OX1R antag-1,OX1R antag-2,CHO-K1 Ca antag,CHO parental Ca
CCOC(=O)c1oc2cccc(O)c2c1C,16.4,2.4,-14.3,39.3*,-4.0,-4.7
COCCNC(=O)C(c1ccc(O)cc1)N(Cc1cccs1)C(=O)CCC(=O)Nc1ccccn1 (stereo unspecified),3.4,0.4,-5.8,33.4,-8.7,0.2
CCN(C(=O)COC(=O)CNC(=O)c1cccs1)c1c(N)n(Cc2ccccc2)c(=O)[nH]c1=O,-10.4,0.1,.,.,-7.4,.
CC(CCc1ccccc1)NC(=O)c1cccs1 (stereo unspecified),-18.0,-0.2,8.9,6.8,28.9*,-3.6
CC1CCC(NC(=O)C(NS(=O)(=O)c2cccc3nsnc23)C(C)C)CC1 (stereo unspecified),-11.4,-0.2,-16.6,32.0,-0.9,-17.6
Cc1csc2c(N3CCN(C(=S)Nc4ccc(F)cc4F)CC3)ncnc12,-7.9,22.8*,24.1,25.3,16.3,38.8*
Cc1nc(-c2ccc(O)c(O)c2)cs1,-8.6,-0.1,-12.9,1.7,26.5*,-4.5
COC(=O)c1cc(C(=O)OCC(=O)N2CCCCC2)cc([N+](=O)[O-])c1,-8.7,-0.1,2.3,55.6*,4.3,-6.5
Cc1cc2occ(CC(=O)N(C)CC(=O)Nc3ccccc3Br)c2cc1C,4.1,3.9,5.0,68.2*,-1.4,-16.2
CCCOc1ccc(C(=O)NNC(=S)NC(=O)c2cccs2)cc1,-29.1,87.4*,70.0*,-6.8,44.1*,63.5*
O=C(Nc1cccn(Cc2c(Cl)cccc2Cl)c1=O)c1c(Cl)cccc1Cl,-8.8,0.1,8.0,55.7*,22.4,3.1
COc1ccc(/C=C/c2n[nH]c(=O)c(C#N)c2C)cc1,4.5,-0.4,-25.3,43.0*,-8.5,-23.7
CCc1ccc(NC(=O)NCCN2CCN(c3ccc(OC)cc3)CC2)cc1,12.0,15.4*,-35.6,-6.2,0.8,-19.8
Cc1ccccc1C(=O)Nc1ccnn1C1CCN(Cc2ccccn2)CC1,4.4,0.8,-7.5,11.9,-1.1,2.7
COC(=O)C1CCCN1S(=O)(=O)c1ccc2ccccc2c1 (stereo unspecified),8.2,0.4,-7.3,11.6,10.6,-17.1
OCC[C@H]1C[C@H](O)[C@@H](O)[C@@]2(Cc3ccccc3O2)O1,13.1,0.8,-7.6,1.0,-9.5,7.7
CCCOC(=O)/C(=C\c1ccc([N+](=O)[O-])o1)NC(=O)c1ccccc1,9.0,0.7,-18.2,48.8,-11.6,-12.0
CCOC(=O)N1CCC(NS(=O)(=O)c2cc(Br)cc3c2N(C(=O)CC)CC3)CC1,20.0,1.4,-28.0,7.9,-8.6,-26.8
Cc1cc(C(=O)Nc2ccon2)ccc1[N+](=O)[O-],2.1,21.4*,-9.8,19.6,2.5,-13.0
CCOC(=O)C1(CCCc2ccccc2)CCN(C(=O)CCC2=NNC(=O)CC2)CC1,2.7,25.3*,-14.7,10.2,17.1,-15.8
CN(C)c1nc(Nc2ccc(Cl)cc2)nc(OCC#N)n1,-9.7,0.9,-13.8,38.5,27.3*,-6.5

# Source: PubChem
